For data set [1], the system named is Chorioallantoic membrane. In words: Inhibition of VEGF165/bFGF-induced angiogenesis in chicken chorioallantoic membrane assessed a s decrease in number of vessels formed treated 8 hrs after VEGF/bFGF addition measured after 48 hrs by dissecting microscopic analysis. Format: functional. The settings on record: Gallus gallus.
The target of data set [2] is Epidermal growth factor receptor (Homo sapiens, UniProt P00533). It is filed as cell-based, A-431.
For data set [3], the target named is T1, Vascular endothelial growth factor receptor 1 (Homo sapiens, UniProt P17948). In words: Ratio of compound IC50 to CB676475 IC50 for VEGF-induced VEGFR1 phosphorylation in human A498 cells overexpressing Flt-1 by phosphotyrosine ELISA cytoblot analysis. Format: cell-based. The gist of the method: (§1)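 Cells at 60–75% confluence serum-starved 18 h, then pretreated 60 min with serial compound dilutions starting at 10 before growth factor stimulation. Cells fixed 30 min at 60 °C, then 70% ethanol 30 min, blocked with 1% BSA in TBS 1 h, HRP-anti-phosphotyrosine overnight, luminol ELISA substrate; light emission imaged.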
A general note: An ELISA detects its analyte on a solid surface through an enzyme-linked reagent.

The subject of data set [4] is A-431. Briefly: Ratio of cisplatin IC50 to compound IC50 for human A431 cells overexpressing EGFR by CYQUANT dye based assay.
Data set [5] addresses T2, Vascular endothelial growth factor receptor 2 (Homo sapiens, UniProt P35968). It is filed as cell-based, U-251.
The target in data set [6] is Platelet-derived growth factor receptor beta (Homo sapiens, UniProt P09619). Briefly: Inhibition of PDGF-BB-induced PDGFR beta phosphorylation in human SF539 cells overexpressing PDGFR beta pretreated for 60 mins prior to PDGF-BB addition measured after 10 mins by phosphotyrosine ELISA cytoblot analysis. Format: cell-based, SF-539.
The target of data set [7] is T1, Vascular endothelial growth factor receptor 1. Briefly: Inhibition of VEGF-induced VEGFR1 phosphorylation in human A498 cells overexpressing Flt-1 pretreated for 60 mins prior to VEGF addition measured after 10 mins by phosphotyrosine ELISA cytoblot analysis. Format: cell-based.
Data set [8] relates to A-431. Briefly: Cytotoxicity against human A431 cells overexpressing EGFR assessed as inhibition of cell proliferation treated for 12 hrs measured after 36 hrs by CYQUANT dye based assay. It is filed as functional.
For data set [9], the target named is T2, Vascular endothelial growth factor receptor 2. Briefly: Ratio of compound IC50 to semaxanib IC50 for VEGF-induced VEGFR2 phosphorylation in human U251 cells overexpressing Flk-1 by phosphotyrosine ELISA cytoblot analysis. To be noted: U-251. It is filed as cell-based. In outline: as §1
For data set [10], the system named is B16-F10. In words: Antitumor activity against GFP-tagged mouse B16F10 cells isografted into syngeneic athymic Ncr nu/nu mouse assessed as decrease in tumor growth rate at […], ip administered twice weekly starting from day 8 post-tumor inoculation. It is filed as functional, organism-based.
Data set [11] concerns B16-F10. Briefly: Antiangiogenic activity against GFP-tagged mouse B16F10 cells isografted into syngeneic athymic Ncr nu/nu mouse assessed as decrease in vascular density at […], ip administered twice weekly starting from day 8 post-tumor inoculation. It is filed as functional, organism-based.
A short description of data set [12]: Toxicity in ip dosed Ncr nu/nu mouse assessed as maximum tolerated dose administered twice weekly by whole animal toxicity assay. Format: organism-based. To be noted: in vivo.
Data set [13] has as its system Mus musculus. In words: Toxicity in Ncr nu/nu mouse assessed as body weight loss at […], ip administered twice weekly measured for 6 weeks by whole animal toxicity assay. It is filed as organism-based. To be noted: in vivo, 1008 h.
For data set [14], the system named is Chorioallantoic membrane. Briefly: Ratio of semaxanib IC50 to compound IC50 for VEGF165/bFGF-induced angiogenesis in chicken chorioallantoic membrane by dissecting microscopic analysis. To be noted: Gallus gallus. Format: functional.
For data set [15], the system named is B16-F10. In words: Antitumor activity against GFP-tagged mouse B16F10 cells isografted into syngeneic athymic Ncr nu/nu mouse assessed as decrease in tumor volume at […], ip administered twice weekly starting from day 8 post-tumor inoculation. It is filed as functional, organism-based.
The subject of data set [16] is Mus musculus. Briefly: Toxicity in Ncr nu/nu mouse assessed as body weight loss at 15 to 20 mg/kg, ip administered twice weekly measured for 6 weeks by whole animal toxicity assay. Format: organism-based. Details: dose 15-20 mg/kg, route intraperitoneal. The settings on record: in vivo, 1008 h.
For data set [17], the system named is B16-F10. Briefly: Antimetastatic activity against GFP-tagged mouse B16F10 cells isografted into syngeneic athymic Ncr nu/nu mouse assessed as decrease in number of B16F10 lung metastases at […], ip administered twice weekly starting from day 8 post-tumor inoculation by hematoxylin-eosin staining. Format: functional, organism-based.
The test system of data set [18] is Mus musculus. In words: Toxicity in Ncr nu/nu mouse assessed as body weight loss at 7.5 to 10 mg/kg, ip administered twice weekly measured for 6 weeks by whole animal toxicity assay. Details: dose 7.5-10 mg/kg, route intraperitoneal. The settings on record: in vivo, 1008 h. Format: organism-based.
Data set [19] concerns Chorioallantoic membrane. In words: Ratio of compound IC50 to semaxanib IC50 for VEGF165/bFGF-induced angiogenesis in chicken chorioallantoic membrane by dissecting microscopic analysis. It is filed as functional. The settings on record: Gallus gallus.
The test system of data set [20] is B16-F10. Briefly: Antiangiogenic activity against GFP-tagged mouse B16F10 cells isografted into syngeneic athymic Ncr nu/nu mouse assessed as decrease in vascular density at 10 mg/kg, ip administered twice weekly starting from day 8 post-tumor inoculation. Details: dose 10 mg/kg. Format: functional, organism-based.
For data set [21], the system named is B16-F10. In words: Antimetastatic activity against GFP-tagged mouse B16F10 cells isografted into syngeneic athymic Ncr nu/nu mouse assessed as decrease in number of B16F10 lung metastases at 10 mg/kg, ip administered twice weekly starting from day 8 post-tumor inoculation by hematoxylin-eosin staining. Format: functional, organism-based. Also on record: dose 10 mg/kg.

In data set [22] the test system is B16-F10. In words: Antitumor activity against GFP-tagged mouse B16F10 cells isografted into syngeneic athymic Ncr nu/nu mouse assessed as decrease in tumor volume at 10 mg/kg, ip administered twice weekly starting from day 8 post-tumor inoculation. Details: dose 10 mg/kg. Format: functional, organism-based. The gist of the method:
(§2)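 Mice bearing subcutaneous GFP-tagged B16-F10 tumors; treatment began once most tumors were caliper-measurable (day 8) after random sorting into groups. Dosing 10 mg/kg IP every Monday AM and Thursday PM; sham animals received water. Tumor length, width and depth measured Mon/Wed/Fri; volume = L×W×D; growth rate by linear regression. n = 7–10.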

The test system of data set [23] is B16-F10. Briefly: Antitumor activity against GFP-tagged mouse B16F10 cells isografted into syngeneic athymic Ncr nu/nu mouse assessed as decrease in tumor growth rate at 10 mg/kg, ip administered twice weekly starting from day 8 post-tumor inoculation. It is filed as functional, organism-based. Details: dose 10 mg/kg. In outline: as §2

Calls of active or inactive are those of the source. The calls are words filed in the database; no cut-off is given here.

Epidermal growth factor receptor, sequence (P00533 whole entry): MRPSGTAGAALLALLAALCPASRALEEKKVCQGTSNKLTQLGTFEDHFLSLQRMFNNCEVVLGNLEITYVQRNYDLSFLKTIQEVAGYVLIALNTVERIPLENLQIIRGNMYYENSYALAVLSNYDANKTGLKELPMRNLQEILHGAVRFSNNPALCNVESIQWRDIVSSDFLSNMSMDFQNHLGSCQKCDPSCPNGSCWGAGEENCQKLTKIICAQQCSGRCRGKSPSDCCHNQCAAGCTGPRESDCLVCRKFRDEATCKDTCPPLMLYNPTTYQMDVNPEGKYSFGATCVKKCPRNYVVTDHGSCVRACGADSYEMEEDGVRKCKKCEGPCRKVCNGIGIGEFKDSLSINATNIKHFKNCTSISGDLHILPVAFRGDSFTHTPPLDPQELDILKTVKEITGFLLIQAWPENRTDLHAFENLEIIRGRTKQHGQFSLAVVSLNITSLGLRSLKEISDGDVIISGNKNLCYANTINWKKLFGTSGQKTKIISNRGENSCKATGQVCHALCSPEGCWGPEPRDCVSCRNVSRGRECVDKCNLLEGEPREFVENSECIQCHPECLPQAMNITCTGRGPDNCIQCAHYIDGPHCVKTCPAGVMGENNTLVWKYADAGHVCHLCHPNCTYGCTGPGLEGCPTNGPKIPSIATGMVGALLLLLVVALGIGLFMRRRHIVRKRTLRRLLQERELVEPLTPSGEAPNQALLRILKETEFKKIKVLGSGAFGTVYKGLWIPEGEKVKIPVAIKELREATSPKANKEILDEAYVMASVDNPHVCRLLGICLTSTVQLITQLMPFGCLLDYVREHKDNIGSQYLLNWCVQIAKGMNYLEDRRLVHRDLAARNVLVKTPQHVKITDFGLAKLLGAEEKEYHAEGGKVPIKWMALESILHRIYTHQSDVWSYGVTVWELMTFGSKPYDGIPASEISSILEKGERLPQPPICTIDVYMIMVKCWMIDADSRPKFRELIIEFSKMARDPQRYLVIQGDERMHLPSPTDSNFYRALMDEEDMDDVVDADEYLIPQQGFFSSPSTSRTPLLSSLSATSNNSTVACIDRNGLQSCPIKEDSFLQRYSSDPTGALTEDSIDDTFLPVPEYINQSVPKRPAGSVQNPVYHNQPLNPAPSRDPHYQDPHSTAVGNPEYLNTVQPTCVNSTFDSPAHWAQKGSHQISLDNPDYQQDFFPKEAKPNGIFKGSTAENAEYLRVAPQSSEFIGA
T1 sequence (P17948 whole entry): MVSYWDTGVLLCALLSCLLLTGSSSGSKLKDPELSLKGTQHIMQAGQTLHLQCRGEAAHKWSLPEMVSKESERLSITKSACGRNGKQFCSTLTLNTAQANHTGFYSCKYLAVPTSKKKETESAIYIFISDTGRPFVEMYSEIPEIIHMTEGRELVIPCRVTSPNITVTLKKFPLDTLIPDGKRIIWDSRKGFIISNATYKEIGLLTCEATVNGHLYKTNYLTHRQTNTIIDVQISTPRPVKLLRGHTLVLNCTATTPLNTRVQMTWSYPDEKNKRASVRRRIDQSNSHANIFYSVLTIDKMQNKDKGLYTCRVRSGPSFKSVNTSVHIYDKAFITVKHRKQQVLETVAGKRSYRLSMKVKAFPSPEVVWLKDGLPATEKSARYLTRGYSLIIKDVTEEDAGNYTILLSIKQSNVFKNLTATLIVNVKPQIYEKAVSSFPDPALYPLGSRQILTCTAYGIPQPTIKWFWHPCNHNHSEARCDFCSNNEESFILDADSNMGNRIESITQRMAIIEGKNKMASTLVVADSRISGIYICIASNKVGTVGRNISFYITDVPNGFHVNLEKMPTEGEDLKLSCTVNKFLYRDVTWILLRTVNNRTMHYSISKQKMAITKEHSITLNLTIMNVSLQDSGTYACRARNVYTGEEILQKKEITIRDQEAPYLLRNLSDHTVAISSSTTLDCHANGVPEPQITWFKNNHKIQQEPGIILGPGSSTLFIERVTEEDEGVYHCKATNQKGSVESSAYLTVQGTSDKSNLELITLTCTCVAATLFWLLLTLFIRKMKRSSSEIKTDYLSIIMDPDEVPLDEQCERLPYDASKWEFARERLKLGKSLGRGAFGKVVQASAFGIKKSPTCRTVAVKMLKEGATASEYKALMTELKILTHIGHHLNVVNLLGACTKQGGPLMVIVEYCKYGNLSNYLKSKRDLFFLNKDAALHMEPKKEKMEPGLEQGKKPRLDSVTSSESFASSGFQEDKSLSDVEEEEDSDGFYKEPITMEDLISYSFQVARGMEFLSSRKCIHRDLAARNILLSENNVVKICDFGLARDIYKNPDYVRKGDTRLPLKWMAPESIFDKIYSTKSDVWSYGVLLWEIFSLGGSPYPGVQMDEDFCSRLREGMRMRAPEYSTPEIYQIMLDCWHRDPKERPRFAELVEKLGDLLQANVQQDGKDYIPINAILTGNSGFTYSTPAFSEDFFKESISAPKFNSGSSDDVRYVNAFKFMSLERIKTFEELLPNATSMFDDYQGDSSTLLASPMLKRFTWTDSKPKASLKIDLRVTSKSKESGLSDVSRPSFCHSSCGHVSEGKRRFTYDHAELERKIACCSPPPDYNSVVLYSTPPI
Platelet-derived growth factor receptor beta, sequence (P09619 whole entry): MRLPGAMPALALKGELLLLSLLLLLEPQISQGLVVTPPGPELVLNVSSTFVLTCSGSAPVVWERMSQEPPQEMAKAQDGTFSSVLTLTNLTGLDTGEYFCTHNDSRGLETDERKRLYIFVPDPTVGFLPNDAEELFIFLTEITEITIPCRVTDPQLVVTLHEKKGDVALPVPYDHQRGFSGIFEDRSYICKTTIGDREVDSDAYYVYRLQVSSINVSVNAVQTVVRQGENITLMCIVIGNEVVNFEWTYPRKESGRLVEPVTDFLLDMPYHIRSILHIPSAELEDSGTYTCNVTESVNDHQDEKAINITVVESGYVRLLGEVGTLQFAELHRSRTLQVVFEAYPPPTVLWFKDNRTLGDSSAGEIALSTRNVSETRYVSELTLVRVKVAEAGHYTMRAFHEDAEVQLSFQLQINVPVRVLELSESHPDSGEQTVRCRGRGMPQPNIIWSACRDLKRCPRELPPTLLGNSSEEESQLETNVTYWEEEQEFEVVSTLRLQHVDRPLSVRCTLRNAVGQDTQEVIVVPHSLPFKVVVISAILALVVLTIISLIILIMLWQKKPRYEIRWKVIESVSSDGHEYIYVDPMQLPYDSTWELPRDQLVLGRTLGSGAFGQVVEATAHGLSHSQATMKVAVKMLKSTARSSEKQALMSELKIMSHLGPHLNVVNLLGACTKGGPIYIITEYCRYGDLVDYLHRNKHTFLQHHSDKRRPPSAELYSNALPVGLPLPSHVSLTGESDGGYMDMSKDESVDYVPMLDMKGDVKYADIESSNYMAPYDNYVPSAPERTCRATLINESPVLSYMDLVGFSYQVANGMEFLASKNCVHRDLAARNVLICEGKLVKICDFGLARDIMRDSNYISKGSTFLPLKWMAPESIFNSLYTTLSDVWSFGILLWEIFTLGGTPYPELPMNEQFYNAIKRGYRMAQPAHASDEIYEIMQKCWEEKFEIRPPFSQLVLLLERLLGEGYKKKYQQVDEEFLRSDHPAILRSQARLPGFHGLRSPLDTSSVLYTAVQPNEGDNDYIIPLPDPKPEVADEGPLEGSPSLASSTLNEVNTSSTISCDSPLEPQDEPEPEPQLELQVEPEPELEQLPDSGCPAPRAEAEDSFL
T2 sequence (P35968 whole entry): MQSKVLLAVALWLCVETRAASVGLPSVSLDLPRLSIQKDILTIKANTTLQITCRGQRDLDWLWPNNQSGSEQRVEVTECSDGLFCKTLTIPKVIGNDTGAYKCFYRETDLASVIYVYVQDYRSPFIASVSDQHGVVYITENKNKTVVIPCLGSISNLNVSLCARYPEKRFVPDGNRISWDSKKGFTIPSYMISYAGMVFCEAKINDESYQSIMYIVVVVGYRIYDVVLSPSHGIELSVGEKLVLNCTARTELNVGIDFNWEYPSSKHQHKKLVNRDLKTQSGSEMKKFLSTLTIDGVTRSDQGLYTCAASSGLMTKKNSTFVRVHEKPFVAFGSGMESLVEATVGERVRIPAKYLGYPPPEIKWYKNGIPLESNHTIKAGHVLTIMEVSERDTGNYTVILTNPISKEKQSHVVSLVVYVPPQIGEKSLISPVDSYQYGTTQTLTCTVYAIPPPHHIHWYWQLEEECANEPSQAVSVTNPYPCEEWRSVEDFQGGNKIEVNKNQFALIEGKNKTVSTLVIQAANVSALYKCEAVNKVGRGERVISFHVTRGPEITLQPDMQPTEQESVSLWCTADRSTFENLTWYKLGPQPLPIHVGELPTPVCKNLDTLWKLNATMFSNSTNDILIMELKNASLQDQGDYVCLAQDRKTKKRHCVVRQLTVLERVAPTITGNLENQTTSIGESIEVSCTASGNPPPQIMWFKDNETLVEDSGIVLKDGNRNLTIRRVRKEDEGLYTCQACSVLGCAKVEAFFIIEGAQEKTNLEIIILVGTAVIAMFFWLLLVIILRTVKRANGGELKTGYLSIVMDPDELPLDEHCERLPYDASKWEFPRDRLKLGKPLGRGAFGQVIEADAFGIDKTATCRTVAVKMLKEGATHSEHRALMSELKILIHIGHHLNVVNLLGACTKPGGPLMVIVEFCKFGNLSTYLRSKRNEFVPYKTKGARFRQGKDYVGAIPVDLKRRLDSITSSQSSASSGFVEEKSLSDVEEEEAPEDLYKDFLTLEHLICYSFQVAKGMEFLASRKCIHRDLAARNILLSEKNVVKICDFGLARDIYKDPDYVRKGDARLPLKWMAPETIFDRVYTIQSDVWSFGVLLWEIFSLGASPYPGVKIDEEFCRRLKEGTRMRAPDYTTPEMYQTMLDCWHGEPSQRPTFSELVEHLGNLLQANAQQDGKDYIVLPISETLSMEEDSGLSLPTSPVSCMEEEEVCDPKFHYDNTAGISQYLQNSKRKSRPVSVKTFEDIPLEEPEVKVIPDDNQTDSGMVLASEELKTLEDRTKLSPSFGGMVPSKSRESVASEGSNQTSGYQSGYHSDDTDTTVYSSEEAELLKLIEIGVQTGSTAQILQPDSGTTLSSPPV

As a reminder, the IC50 is the point on the concentration scale where inhibition reaches its midpoint. As to `C#Cc1cccc(Nc2nc(N)nc3[nH]c(CCc4ccccn4)cc23)c1`, the IC50 was 13.9 µM in the data set on Chorioallantoic membrane [1]; 19.9 µM in data set [2]; 43.6 µM in data set [5]; 331 µM in data set [6]; 103 µM in data set [7]; 0.9 µM in the data set on A-431 [8]. In addition, the values for the Ratio IC50 (in data set [3]; in the data set on A-431 [4]) were 5 and 8, respectively.

As to `CC(C)(C)C(=O)Nc1nc(Nc2cccc(C(F)(F)F)c2)c2cc(CCc3ccccn3)[nH]c2n1`, the IC50 was 1.6 µM with Chorioallantoic membrane [1]; 12.8 µM in data set [2]; 16.7 µM in data set [5]; over 500 µM in [6]; 130 µM in data set [7]; 2.9 µM with A-431 [8]. Also, the Ratio IC50 in data set [3] worked out at 5; in [9], 1.5.

In the case of `Nc1nc(Nc2cccc(C(F)(F)F)c2)c2cc(CCc3ccccn3)[nH]c2n1`, the half-inhibitory concentration (IC50) is 1.09 µM in the data set on Chorioallantoic membrane [1]; 19.3 µM in [2]; 16.7 µM in data set [5]; over 500 µM in [6]; over 200 µM in data set [7]; 3.4 µM in the data set on A-431 [8]. Further, the Ratio IC50 in data set [9] worked out at 1.5.

On to `Nc1nc(Nc2ccc(F)c(C(F)(F)F)c2)c2cc(CCc3ccccn3)[nH]c2n1`, for which the IC50 is 14 µM with Chorioallantoic membrane [1]; 15.6 µM in data set [2]; 124 µM in data set [5]; over 500 µM in data set [6]; over 200 µM in [7]; 3.2 µM in the data set on A-431 [8].

For the compound `Nc1nc(Nc2ccc(F)c(Cl)c2)c2cc(CCc3ccccn3)[nH]c2n1`, the IC50 in the data set on Chorioallantoic membrane [1] was 11.3 µM; in data set [2], 111 µM; in [5], over 200 µM; in data set [6], over 500 µM; in data set [7], over 200 µM; in the data set with A-431 [8], 27 µM.

`C#Cc1cccc(Nc2nc(NC(=O)C(C)(C)C)nc3[nH]c(CCc4ccccn4)cc23)c1`: the IC50 was 3.2 µM in the data set with Chorioallantoic membrane [1]; over 200 µM in [2]; 126 µM in data set [5]; 430 µM in data set [6]; 156 µM in [7]; 29.9 µM in the data set on A-431 [8]. Further, in data set [3], the Ratio IC50 was 5.

Take `CC(C)(C)C(=O)Nc1nc(Nc2ccc(F)c(Cl)c2)c2cc(CCc3ccccn3)[nH]c2n1`: the 50% inhibitory concentration (IC50) was 2 µM in the data set on Chorioallantoic membrane [1]; 16.3 µM in data set [2]; 89.3 µM in [5]; over 500 µM in data set [6]; over 200 µM in data set [7]; 2.6 µM in the data set with A-431 [8].

On to `Nc1nc(Nc2cccc(Br)c2)c2cc(CCc3ccccn3)[nH]c2n1`, for which the IC50 was 7.23 µM in the data set with Chorioallantoic membrane [1]; 49.9 µM in [5]; 13.4 µM in data set [6]; over 50 µM in data set [7]; 19.6 µM in the data set on A-431 [8].

Usually MTD stands for the highest dose tested that stayed within the study's limit of toxicity. `Nc1nc(Nc2ccc(F)c(Br)c2)c2cc(CCc3ccccn3)[nH]c2n1`: the 50% inhibitory concentration (IC50) is 0.07 µM in the data set with Chorioallantoic membrane [1]; 85.9 µM in [2]; 24.1 µM in [5]; over 500 µM in data set [6]; 93.6 µM in data set [7]; 12.2 µM in the data set with A-431 [8]. Further, the inhibition result in the data set on B16-F10 [10], with B16-F10 [11], with B16-F10 [15] and in the data set with B16-F10 [17] was “Active” throughout. In addition, the Ratio IC50 in data set [3] came to 5; in the data set with Chorioallantoic membrane [14], 1.2; in data set [9] it was 2.4. Also, the MTD in data set [12] is 12.5 mg/kg. In addition, the values for the Activity in the data set on Mus musculus [13], in the data set on Mus musculus [16] and in the data set with Mus musculus [18] were 1%, “Toxic” and “Non-toxic”, respectively.

On to `CC(C)(C)C(=O)Nc1nc(Nc2ccc(F)c(Br)c2)c2cc(CCc3ccccn3)[nH]c2n1`, for which the half-maximal inhibitory concentration (IC50) in the data set on Chorioallantoic membrane [1] is 0.9 µM; in data set [2], 5.4 µM; in data set [5], over 200 µM; in data set [6] it was 89.7 µM; in data set [7], over 200 µM; in the data set on A-431 [8], 1 µM. Further, the Ratio IC50 with Chorioallantoic membrane [19] was 10.

Take `CC(C)(C)C(=O)Nc1nc(Nc2ccc(F)c(C(F)(F)F)c2)c2cc(CCc3ccccn3)[nH]c2n1`: the IC50 was 8.6 µM with Chorioallantoic membrane [1]; 26.9 µM in data set [2]; 151 µM in data set [5]; over 500 µM in data set [6]; 190 µM in data set [7]; 1.9 µM with A-431 [8]. In data set [3], the Ratio IC50 was 5.

With `CN(Cc1cnc2nc(N)nc(N)c2n1)c1ccc(C(=O)N[C@@H](CCC(=O)O)C(=O)O)cc1`, the inhibition result with B16-F10 [20], with B16-F10 [21], with B16-F10 [22] and in the data set on B16-F10 [23] was “Active” throughout.

Source of the values: ChEMBL document CHEMBL2331499, “N2-Trimethylacetyl substituted and unsubstituted-N4-phenylsubstituted-6-(2-pyridin-2-ylethyl)-7H-pyrrolo[2,3-d]pyrimidine-2,4-diamines: design, cellular receptor tyrosine kinase inhibitory activities and in vivo evaluation as antiangiogenic, antimetastatic and antitumor agents” (Bioorg Med Chem, 2013).
